Results: ChEMBL document CHEMBL1152701, “Design, synthesis and biological evaluation of novel dual inhibitors of acetylcholinesterase and beta-secretase” (Bioorg Med Chem, 2009)
Calls of active or inactive are those of the source. The calls are words filed in the database; no cut-off is given here.

What was measured:
Beta-secretase 1 [1] = target: T1, Beta-secretase 1 (Homo sapiens, UniProt P56817); experiment: Inhibition of human recombinant C-terminal histidine-tagged BACE1 expressed in baculovirus-infected insect cells by FRET assay
T1 sequence (P56817 whole entry): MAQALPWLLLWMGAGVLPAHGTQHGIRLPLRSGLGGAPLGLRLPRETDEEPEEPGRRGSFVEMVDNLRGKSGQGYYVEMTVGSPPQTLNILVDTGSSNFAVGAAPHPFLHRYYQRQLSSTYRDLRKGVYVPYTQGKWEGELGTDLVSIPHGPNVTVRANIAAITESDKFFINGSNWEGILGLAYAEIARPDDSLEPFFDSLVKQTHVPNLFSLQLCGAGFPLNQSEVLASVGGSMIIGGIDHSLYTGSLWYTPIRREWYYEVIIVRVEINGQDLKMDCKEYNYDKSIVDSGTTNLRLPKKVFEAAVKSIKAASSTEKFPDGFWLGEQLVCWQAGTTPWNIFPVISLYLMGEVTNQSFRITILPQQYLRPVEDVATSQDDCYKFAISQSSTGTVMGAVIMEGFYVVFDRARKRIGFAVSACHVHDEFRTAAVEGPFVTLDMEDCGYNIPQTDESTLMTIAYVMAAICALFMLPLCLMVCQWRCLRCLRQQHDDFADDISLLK

Beta-secretase 1 [2] = target: T1, Beta-secretase 1; experiment: Inhibition of BACE1 in HEK293 cells transfected with human betaAPP695 mutant assessed as inhibition of amyloid beta (1 to 40) production after 24 hrs by ELISA; format: cell-based
Procedure, shortened: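 HEK293 cells stably carrying APP695 with Swedish double mutation, grown in DMEM plus 10% heat-inactivated FBS. Compounds added at seeding at several concentrations, 24 h at 37 °C, 5% CO2. Secreted Aβ1-40 in conditioned medium quantified by colorimetric sandwich ELISA.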

Mus musculus [3] = experiment: Decrease in amyloid beta (1 to 40) production in transgenic mouse transfected with human APP695 Swedish double mutant at 8 nmol, intracerebroventricularly after 4 hrs by ELISA relative to control; format: functional; parameters: scale not given: the % may be the effect or the level left
Procedure, shortened: (§1)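 The vehicle control was distilled H2O. After 4 h, hemispheres were isolated on ice and Aβ1-40 was measured by colorimetric human Aβ1-40 ELISA against vehicle-treated mice. Data are means ± SD; independent t-test.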

PC-12 = experiment: Cell protective activity against H2O2-induced cell injury in rat PC12 cells assessed as cell viability at 1 to 10 uM pretreated for 2 hrs measured after 24 hrs by MTT assay; format: functional, cell-based
Procedure, shortened: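 PC12 cells seeded at 1 × 10^5 cells per mL in DMEM with 10% heat-inactivated bovine calf serum, used 24 h later. Compounds dissolved in 2% DMSO then diluted in PBS; 2 h pretreatment, H2O2 for 30 min, then fresh phenol red-free DMEM. Viability by MTT reduction 24 h later, absorbance 570 and 630 nm. Means ± SD, one-way ANOVA with Duncan's test.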

Mus musculus [4] = experiment: Decrease in amyloid beta (1 to 40) production in transgenic mouse transfected with human APP695 Swedish double mutant at 10 nmol, intracerebroventricularly after 4 hrs by ELISA relative to control; format: functional; parameters: scale not given: the % may be the effect or the level left; procedure, shortened: as §1

Row | SMILES | IC50 (Beta-secretase 1 [1]) | IC50 (Beta-secretase 1 [2]) | also measured
1 | CC(C)C[C@H](NC(=O)c1cc(C(=O)N[C@H](C)c2ccc(F)cc2)cc(N(C)S(C)(=O)=O)c1)[C@@H](O)C[C@@H](C)C(=O)NCC1CCN(Cc2ccccc2)CC1 | 616 nM | < 1000 nM | –
2 | C[C@@H](NC(=O)c1cc(C(=O)N[C@@H](Cc2ccccc2)[C@H](O)CNCCC2CCN(Cc3ccccc3)CC2)cc([N+](=O)[O-])c1)c1ccccc1 | 7020 nM | < 1000 nM | –
3 | C[C@@H](NC(=O)c1cc(C(=O)N[C@@H](Cc2ccccc2)C(O)C(=O)NC2CCN(Cc3ccccc3)CC2)cc(N(C)S(C)(=O)=O)c1)c1ccccc1 (mixture of isomers) | – | < 1000 nM | –
4 | CC(C)C[C@H](NC(=O)c1cc(C(=O)N[C@H](C)c2ccccc2)cc(N(C)S(C)(=O)=O)c1)[C@@H](O)C[C@@H](C)C(=O)NN1CCN(Cc2ccccc2)CC1 | – | < 1000 nM | –
5 | CCCN(CCC)C(=O)c1cc(C(=O)N[C@@H](Cc2ccccc2)C(O)C(=O)NCCC2CCN(Cc3ccccc3)CC2)cc([N+](=O)[O-])c1 (mixture of isomers) | – | < 1000 nM | –
6 | C[C@@H](NC(=O)c1cc(C(=O)N[C@@H](Cc2ccccc2)[C@H](O)CNCCC2CCN(Cc3ccccc3)CC2)cc(N(C)S(C)(=O)=O)c1)c1ccccc1 | 567 nM | 98.7 nM | Activity (Mus musculus [3]): 29%; Activity (PC-12): Active
7 | CCCN(CCC)C(=O)c1cc(C(=O)N[C@@H](Cc2ccccc2)C(O)C(=O)NC2CCN(Cc3ccccc3)CC2)cc([N+](=O)[O-])c1 (mixture of isomers) | – | < 1000 nM | –
8 | C[C@@H](NC(=O)c1cccc(C(=O)N[C@@H](Cc2ccccc2)[C@H](O)CNCCC2CCN(Cc3ccccc3)CC2)c1)c1ccccc1 | – | < 1000 nM | –
9 | C[C@@H](NC(=O)c1cccc(C(=O)N[C@@H](Cc2ccccc2)[C@H](O)CNCCC2CCN(Cc3ccccc3)CC2)c1)c1ccc(F)cc1 | – | < 1000 nM | –
10 | C[C@@H](NC(=O)c1cc(C(=O)N[C@@H](Cc2ccccc2)[C@H](O)CNCCC2CCN(Cc3ccccc3)CC2)cc(N(C)S(C)(=O)=O)c1)c1ccc(F)cc1 | 222 nM | < 1000 nM | –
11 | C[C@@H](NC(=O)c1cc(C(=O)N[C@@H](Cc2ccccc2)C(O)C(=O)NCC2CCN(Cc3ccccc3)CC2)cc(N(C)S(C)(=O)=O)c1)c1ccc(F)cc1 (mixture of isomers) | – | < 1000 nM | –
12 | C[C@@H](NC(=O)c1cc(C(=O)N[C@@H](Cc2ccccc2)C(O)C(=O)NCCC2CCN(Cc3ccccc3)CC2)cc(N(C)S(C)(=O)=O)c1)c1ccccc1 (mixture of isomers) | – | < 1000 nM | –
13 | C[C@@H](NC(=O)c1cc(C(=O)N[C@@H](Cc2ccccc2)C(O)C(=O)NCC2CCN(Cc3ccccc3)CC2)cc(N(C)S(C)(=O)=O)c1)c1ccccc1 (mixture of isomers) | – | < 1000 nM | –
14 | CC(C)C[C@H](NC(=O)c1cc(C(=O)N[C@H](C)c2ccc(F)cc2)cc(N(C)S(C)(=O)=O)c1)[C@@H](O)C[C@@H](C)C(=O)NC1CCN(Cc2ccccc2)CC1 | 1500 nM | < 1000 nM | –
15 | CC(C)C[C@H](NC(=O)c1cc(C(=O)N[C@H](C)c2ccccc2)cc(N(C)S(C)(=O)=O)c1)[C@@H](O)C[C@@H](C)C(=O)NC1CCN(Cc2ccccc2)CC1 | 1540 nM | < 1000 nM | –
16 | CCCN(CCC)C(=O)c1cc(C(=O)N[C@@H](Cc2ccccc2)[C@H](O)CNCCC2CCN(Cc3ccccc3)CC2)cc([N+](=O)[O-])c1 | – | < 1000 nM | –
17 | CCCN(CCC)C(=O)c1cc(C(=O)N[C@@H](Cc2ccccc2)C(O)C(=O)NCC2CCN(Cc3ccccc3)CC2)cc([N+](=O)[O-])c1 (mixture of isomers) | – | < 1000 nM | –
18 | CCCN(CCC)C(=O)c1cccc(C(=O)N[C@@H](Cc2ccccc2)[C@H](O)CNCCC2CCN(Cc3ccccc3)CC2)c1 | – | < 1000 nM | –
19 | C[C@@H](NC(=O)c1cc(C(=O)N[C@@H](Cc2ccccc2)C(O)C(=O)NCCC2CCN(Cc3ccccc3)CC2)cc(N(C)S(C)(=O)=O)c1)c1ccc(F)cc1 (mixture of isomers) | – | < 1000 nM | –
20 | CC(C)C[C@H](NC(=O)c1cc(C(=O)N[C@H](C)c2ccc(F)cc2)cc(N(C)S(C)(=O)=O)c1)[C@@H](O)C[C@@H](C)C(=O)NCCC1CCN(Cc2ccccc2)CC1 | 1340 nM | < 1000 nM | –
21 | C[C@@H](NC(=O)c1cc(C(=O)N[C@@H](Cc2ccccc2)[C@H](O)CNCC2CCN(Cc3ccccc3)CC2)cc(N(C)S(C)(=O)=O)c1)c1ccccc1 | 4000 nM | < 1000 nM | –
22 | C[C@@H](NC(=O)c1cc(C(=O)N[C@H](CO)Cc2ccccc2)cc(N(C)S(C)(=O)=O)c1)c1ccc(F)cc1 | 462 nM | < 1000 nM | –
23 | CC(C)C[C@H](NC(=O)c1cc(C(=O)N[C@H](C)c2ccc(F)cc2)cc(N(C)S(C)(=O)=O)c1)[C@@H](O)C[C@@H](C)C(=O)NN1CCN(Cc2ccccc2)CC1 | – | < 1000 nM | –
24 | CCCN(CCC)C(=O)c1cc(C(=O)N[C@@H](Cc2ccccc2)[C@H](O)CNCCC2CCN(Cc3ccccc3)CC2)cc(N(C)S(C)(=O)=O)c1 | 2390 nM | < 1000 nM | –
25 | C[C@@H](NC(=O)c1cc(C(=O)N[C@@H](Cc2ccccc2)[C@H](O)CNCC2CCN(Cc3ccccc3)CC2)cc(N(C)S(C)(=O)=O)c1)c1ccc(F)cc1 | 3230 nM | < 1000 nM | –
26 | C[C@@H](NC(=O)c1cc(C(=O)N[C@@H](Cc2ccccc2)[C@H](O)CNCCC2CCN(Cc3ccccc3)CC2)cc([N+](=O)[O-])c1)c1ccc(F)cc1 | 2680 nM | < 1000 nM | –
27 | C[C@@H](NC(=O)c1cc(C(=O)N[C@@H](Cc2ccccc2)[C@H](O)CNC2CCN(Cc3ccccc3)CC2)cc(N(C)S(C)(=O)=O)c1)c1ccc(F)cc1 | 771 nM | < 1000 nM | –
28 | C[C@@H](NC(=O)c1cc(C(=O)N[C@@H](Cc2ccccc2)C(O)C(=O)NC2CCN(Cc3ccccc3)CC2)cc(N(C)S(C)(=O)=O)c1)c1ccc(F)cc1 (mixture of isomers) | – | < 1000 nM | –
29 | C[C@@H](NC(=O)c1cc(C(=O)N[C@@H](Cc2ccccc2)[C@H](O)CNC2CCN(Cc3ccccc3)CC2)cc(N(C)S(C)(=O)=O)c1)c1ccccc1 | 511 nM | 54.6 nM | Activity (Mus musculus [4]): 23%; Activity (PC-12): Active
